Experimental findings from PubChem BioAssay are described below.

Activity calls are given as the source filed them.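 How the source made its calls, unless noted: active means viability at or under a set limit in both replicates, limit being median viability minus 3 SD (cut at about 48% in these data, passing the limit was not always enough); inconclusive means at or under the limit in just one replicate; inactive means at or above the limit in both replicates.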

Assay [1] can be described thus: HUVEC growth inhibition – cell-based, human, primary screen (AID 575;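 active means viability at or below 30% in both replicate assays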;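 further: 100% = median of untreated cell wells with 0.1% DMSO on each plate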). Conditions: HUVEC proliferation, CellTiter-Glo luminescence, 72 h; at 10 µM; stronger effect = lower value. Put shortly:
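Test system: primary human umbilical vein endothelial cells; medium: endothelial basal medium with 2% FBS plus growth supplements; dosing: 10 µM compound only; times: 72 h treatment at 37 °C; signal: CTG luminescence; read-out: % viability relative to median vehicle-well signal on each plate; control set: vehicle and MePR control wells; plate: 384-well, collagen-coated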

The nature of assay [2]: growth inhibitors of H69AR lung tumor, primary screen, human, duplicate replicates (AID 580).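 Further: 100% = mean luminescence of untreated wells and 0% = no signal.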 As to conditions: H69AR lung tumor cells viability, ATP luminescence, 72 h; at 10 µM; stronger effect = lower value.
A short description of assay [3]: reversal of MRP1-mediated doxorubicin resistance, pilot screen, H69AR cells, doxorubicin co-treatment (AID 601;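 active means viability loss from added drug above about 55%, and viability with drug at most 40%, in both replicates, limit read from the data, passing the limit was not always enough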). As to conditions: CellTiter-Glo, 72 h, at 10 µM; for differential viability (reversal): stronger effect = higher value.
A short description of assay [4]: 384-well plate pilot, post-Golgi transport modulator project, inhibition of yeast transport mutant growth (AID 636; in the data active means inhibition above about 31%). Conditions: absorbance 615 nm, about 18 h, stronger effect = higher value.
Assay [5] can be described thus: growth suppression of yeast trafficking mutant, preliminary HTS, modulators of trafficking downstream of Golgi apparatus project, 1536-format plate, OD 615 nm (AID 637; in the data active means inhibition above about 30%). Conditions: yeast transport mutant growth, absorbance 615 nm, 18 h; stronger effect = higher value.
[6] abbreviates: H69AR cells + 2 uM doxorubicin, measured here: viability with 2 uM doxorubicin, stronger effect = lower value.
Where [7] appears, read: H69AR cells, compound alone cytotoxicity.

On to `Cc1ccc(NC(=O)CSc2nnc(-c3ccccn3)n2C)cc1`, for which the viability in assay [1] was 115% (inactive); in assay [2], 91.5% (inactive); in assay [3] (setting [6]), 92.3%; in assay [3] (setting [7]) it was 91.5%. In assay [3] (H69AR cells + 2 uM doxorubicin), the differential viability (reversal) was -0.845% (inactive). The values for the inhibition in assay [4] and in assay [5] were -7.73% (inactive) and -8.89% (inactive), respectively.

Regarding `CCOC(=O)C1=C(CC)Nc2ccccc2N=C1NC(=O)Nc1ccccc1OC`, the viability in assay [1] was 50.5% (inactive); in assay [2] it was 74% (inactive); in assay [3] (setting [6]), 74.5%; in assay [3] (setting [7]), 74%. In addition, the differential viability (reversal) in assay [3] (H69AR cells + 2 uM doxorubicin) is -0.52% (inactive). Moreover, the inhibition was 0.52% (inactive) in assay [4] and 1.11% (inactive) in assay [5].

For `CCN(CC)CCN1C(=O)C(O)=C(C(=O)c2cccs2)C1c1ccc(C)o1` (stereo not drawn), the viability in assay [1] was 98.7% (inactive); in assay [2], 98.6% (inactive); in assay [3] (setting [6]), 93.6%; in assay [3] (setting [7]), 98.6%. Moreover, the differential viability (reversal) in assay [3] (H69AR cells + 2 uM doxorubicin) was 5.08% (inactive). The inhibition in assay [4] is -4.13% (inactive); in assay [5] it was -1.11% (inactive).

Regarding `CCOC(=O)c1cc2c(=O)n3cccc(C)c3nc2n(CCOC)c1=NC(=O)c1ccncc1`, the viability in assay [1] is 104% (inactive); in assay [2], 82.6% (inactive); in assay [3] (setting [6]) it was 92.6%; in assay [3] (setting [7]) it was 82.6%. Further, the differential viability (reversal) in assay [3] (H69AR cells + 2 uM doxorubicin) is -10.1% (inactive). Further, the inhibition in assay [4] was -4.13% (inactive); in assay [5], 3.33% (inactive).

`N#Cc1nc(-c2ccccc2Cl)oc1N1CCOCC1`: the viability in assay [1] was 84.2% (inactive); in assay [2], 86.8% (inactive); in assay [3] (setting [6]), 83.3%; in assay [3] (setting [7]), 86.8%. For the same compound, the differential viability (reversal) in assay [3] (H69AR cells + 2 uM doxorubicin) is 3.5% (inactive). The results for the inhibition in assay [4] and in assay [5] were -3.47% (inactive) and 14.1% (inactive), respectively.

`COc1ccc(NC(=O)CSc2nnc(-c3ccncc3)n2CC2CCCO2)c(OC)c1` (stereo not drawn): the viability in assay [1] is 89.2% (inactive); in assay [2] it was 104% (inactive); in assay [3] (setting [6]), 97.7%; in assay [3] (setting [7]) it was 104%. In addition, the differential viability (reversal) in assay [3] (H69AR cells + 2 uM doxorubicin) is 5.88% (inactive). In addition, the inhibition in assay [4] was -6.36% (inactive); in assay [5] it was 4.13% (inactive).

Turning to `O=C(CCCNS(=O)(=O)c1ccccc1)NCc1ccco1`, the viability is 94.5% (inactive) in assay [1], 99.3% (inactive) in assay [2], 92.7% in assay [3] (setting [6]) and 99.3% in assay [3] (setting [7]). Moreover, the differential viability (reversal) in assay [3] (H69AR cells + 2 uM doxorubicin) is 6.58% (inactive). Further, the figures for the inhibition in assay [4] and in assay [5] were -4.67% (inactive) and 1.9% (inactive), respectively.

Regarding `Cc1nnc(NC2CCCCC2)[nH]c1=O`, the viability is 87.5% (inactive) in assay [1], 87.1% (inactive) in assay [2], 80.3% in assay [3] (setting [6]) and 87.1% in assay [3] (setting [7]). For the same compound, the differential viability (reversal) in assay [3] (H69AR cells + 2 uM doxorubicin) was 6.85% (inactive). The figures for the inhibition in assay [4] and in assay [5] were -5.19% (inactive) and 3.02% (inactive), respectively.

Consider `COC(=O)Cn1c(=O)c2c(nc(Br)n2CC(=O)OC)n(C)c1=O`, for which the viability was 91.6% (inactive) in assay [1], 86.5% (inactive) in assay [2], 79.7% in assay [3] (setting [6]) and 86.5% in assay [3] (setting [7]). For the same compound, the differential viability (reversal) in assay [3] (H69AR cells + 2 uM doxorubicin) is 6.83% (inactive). Further, the inhibition in assay [4] is -4.53% (inactive); in assay [5], -0.79% (inactive).

For the compound `CN(C)c1nc(N)nc(CSc2nnnn2-c2cccc3ccccc23)n1`, the viability was 99.9% (inactive) in assay [1], 70.1% (inactive) in assay [2], 73.4% in assay [3] (setting [6]) and 70.1% in assay [3] (setting [7]). The differential viability (reversal) in assay [3] (H69AR cells + 2 uM doxorubicin) was -3.27% (inactive). Moreover, the inhibition is -6.58% (inactive) in assay [4] and 4.13% (inactive) in assay [5].

For the compound `COc1ccccc1C1(CC(=O)N2CCOCC2)CCOC(C(C)C)C1` (stereo not drawn), the viability in assay [1] was 72.7% (inactive); in assay [2], 88.8% (inactive); in assay [3] (setting [6]), 91%; in assay [3] (setting [7]), 88.8%. For the same compound, in assay [3] (H69AR cells + 2 uM doxorubicin), the differential viability (reversal) is -2.17% (inactive). In addition, the inhibition is -5.47% (inactive) in assay [4] and -6.03% (inactive) in assay [5].

On to `C=C(C)Cn1c(CCNC(=O)CC)nc2ccccc21`, for which the viability in assay [1] was 100% (inactive); in assay [2], 104% (inactive); in assay [3] (setting [6]), 91.4%; in assay [3] (setting [7]) it was 104%. Also, the differential viability (reversal) in assay [3] (H69AR cells + 2 uM doxorubicin) was 12.7% (inactive). Besides, the inhibition in assay [4] is -3.95% (inactive); in assay [5] it was -0.63% (inactive).

For the compound `CCc1ccc(NC(=O)CS(=O)CC(=O)NCC2OCCc3ccccc32)cc1` (stereo not drawn), the viability is 101% (inactive) in assay [1], 99.1% (inactive) in assay [2], 95% in assay [3] (setting [6]) and 99.1% in assay [3] (setting [7]). Moreover, in assay [3] (H69AR cells + 2 uM doxorubicin), the differential viability (reversal) was 4.08% (inactive). For the same compound, the inhibition in assay [4] is -0.93% (inactive); in assay [5] it was 1.75% (inactive).

Regarding `O=C(CSc1nnc(-c2ccccc2)o1)N1CCN(c2ccccc2)CC1`, the viability in assay [1] is 89.9% (inactive); in assay [2], 98.3% (inactive); in assay [3] (setting [6]), 94.8%; in assay [3] (setting [7]) it was 98.3%. In assay [3] (H69AR cells + 2 uM doxorubicin), the differential viability (reversal) is 3.54% (inactive). The inhibition in assay [4] is -4.53% (inactive); in assay [5], 1.75% (inactive).

As to `Cc1ccnc(NS(=O)(=O)c2ccc(N=CC3=C(O)CC(C)(C)CC3=O)cc2)n1`, the viability in assay [1] is 102% (inactive); in assay [2], 97.1% (inactive); in assay [3] (setting [6]) it was 97.5%; in assay [3] (setting [7]) it was 97.1%. In addition, the differential viability (reversal) in assay [3] (H69AR cells + 2 uM doxorubicin) was -0.37% (inactive). Moreover, the inhibition was 0.92% (inactive) in assay [4] and -5.4% (inactive) in assay [5].

Consider `Cc1ccccc1OCCn1c(=O)oc2ccccc21`, for which the viability is 82.3% (inactive) in assay [1], 91.5% (inactive) in assay [2], 74.7% in assay [3] (setting [6]) and 91.5% in assay [3] (setting [7]). Besides, the differential viability (reversal) in assay [3] (H69AR cells + 2 uM doxorubicin) is 16.8% (inactive). The inhibition in assay [4] was -5.07% (inactive); in assay [5] it was 2.38% (inactive).

For the compound `Cc1ccccc1NC(=O)c1ccc(NC(=O)c2ccco2)cc1`, the viability is 102% (inactive) in assay [1], 80.7% (inactive) in assay [2], 79.4% in assay [3] (setting [6]) and 80.7% in assay [3] (setting [7]). Further, in assay [3] (H69AR cells + 2 uM doxorubicin), the differential viability (reversal) is 1.25% (inactive). Also, the inhibition in assay [4] was -6.84% (inactive); in assay [5], -4.6% (inactive).

Consider `COC(=O)C1=C(C)N(c2ccc(C(=O)OC)cc2)C(=O)C1`, for which the viability in assay [1] was 86.9% (inactive); in assay [2], 88.8% (inactive); in assay [3] (setting [6]) it was 86%; in assay [3] (setting [7]), 88.8%. In assay [3] (H69AR cells + 2 uM doxorubicin), the differential viability (reversal) is 2.86% (inactive). Besides, the inhibition in assay [4] is -0.39% (inactive); in assay [5], 1.43% (inactive).

Turning to `CSc1nsc(SCC(=O)N2CCc3ccccc32)n1`, the viability in assay [1] is 98.6% (inactive); in assay [2], 96.8% (inactive); in assay [3] (setting [6]), 92.2%; in assay [3] (setting [7]), 96.8%. The differential viability (reversal) in assay [3] (H69AR cells + 2 uM doxorubicin) was 4.61% (inactive). Also, the inhibition in assay [4] was -6.05% (inactive); in assay [5], 3.33% (inactive).
